Laboratory results: ChEMBL document CHEMBL1125724, “Potential anti-AIDS agents. Synthesis and antiviral activity of naphthalenesulfonic acid derivatives against HIV-1 and HIV-2” (1991)
Values after ≈ are worked out from the molar mass of the structure shown.

Legend:
[1] = biological target: Human immunodeficiency virus type 1 reverse transcriptase (Human immunodeficiency virus 1) (UniProt Q72547); conditions: 2.8 uM
[2] = biological target: Human immunodeficiency virus type 1 reverse transcriptase (Human immunodeficiency virus 1) (UniProt Q72547); conditions: 350 uM
[3] = biological target: Human immunodeficiency virus type 1 reverse transcriptase (Human immunodeficiency virus 1) (UniProt Q72547); conditions: 14 uM
[4] = biological target: Human immunodeficiency virus type 1 reverse transcriptase (Human immunodeficiency virus 1) (UniProt Q72547); conditions: 350 uM; remark: listed apart in the source
MT4 [5] = experiment: Compound was evaluated for inhibitory effect against MT-4 cells of HIV-1 at a concentration of 20(84) ug/mL (uM).; type: functional, Homo sapiens
Summary of the method: (§1)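 HIV-1 (HTLV-III_B) infected MT-4 cells at multiplicity of infection 0.02, incubated with a range of compound concentrations for 4 days. Viable cells counted by MTT method. Per-concentration inhibition of virus-induced cytopathogenicity; values are means of two separate experiments.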

[6] = system: Human immunodeficiency virus 1; experiment: Compound tested for % inhibition of giant cell formation at a concentration of 420 uM
MT4 [7] = experiment: Compound was evaluated for inhibitory effect against MT-4 cells of HIV-1 at a concentration of 100(420) ug/mL (uM).; type: functional, Homo sapiens
Summary of the method: as §1

MT4 [8] = experiment: Compound tested for its inhibition of HIV-2 induced cytopathogenicity in MT-4 cells.; type: functional; conditions: Homo sapiens, read-out: ED50 (the source's name)
Summary of the method: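 MT-4 cells infected with HIV-2 (ROD) at MOI 0.02 and incubated 4 days with a range of compound concentrations. Viable cells were counted by MTT. ED50 is the dose giving 50% inhibition of virus-induced cytopathogenicity, given as the mean of two separate experiments.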

MT4 [9] = experiment: Compound was evaluated for inhibitory effect against MT-4 cells of HIV-1 at a concentration of 0.8(3.4) ug/mL (uM).; type: functional, Homo sapiens
Summary of the method: as §1

[10] = biological target: Human immunodeficiency virus type 1 reverse transcriptase (Human immunodeficiency virus 1) (UniProt Q72547); experiment: Compound tested for % inhibition of cell-free HIV-1 Reverse Transcriptase at a concentration of 16.8 uM
Summary of the method: (§2)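 HIV-1 RT from partially purified, concentrated disrupted virions. Reaction at 37 °C for 30 min in 50 mM Tris-HCl pH 8.4, 2 mM DTT, 100 mM KCl, 10 mM MgCl2, 0.1% Triton X-100, with 1 µCi [methyl-3H]dTTP (30 Ci/mmol) and 0.01 unit poly(rA)·oligo(dT). Stopped with 5% TCA; precipitate collected on glass-fiber filters and counted by liquid scintillation. Experimental variation at most 10%.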

[11] = biological target: Human immunodeficiency virus type 1 reverse transcriptase (Human immunodeficiency virus 1) (UniProt Q72547); experiment: Compound tested for % inhibition of cell-free HIV-1 Reverse Transcriptase at a concentration of 84 uM.
Summary of the method: as §2

MT4 [12] = experiment: Cell viability at a concentration of 100(420) ug/mL (uM).; type: functional, Homo sapiens
MT4 [13] = experiment: Compound was evaluated for inhibitory effect against MT-4 cells of HIV-2 at a concentration of 20(84) ug/mL (uM).; type: functional, Homo sapiens
Summary of the method: (§3)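 HIV-2 (ROD strain) infected MT-4 cells at multiplicity of infection 0.02, incubated with a range of compound concentrations for 4 days. Viable cells counted by MTT method. Per-concentration inhibition of virus-induced cytopathogenicity; values are means of two separate experiments.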

[14] = biological target: Human immunodeficiency virus type 1 reverse transcriptase (Human immunodeficiency virus 1) (UniProt Q72547); experiment: Inhibitory dose at a concentration of 2100 uM cell-free HIV-1 Reverse Transcriptase
Summary of the method: as §2

MT4 [15] = experiment: Compound was evaluated for inhibitory effect against MT-4 cells of HIV-2 at a concentration of 4(16.8) ug/mL (uM).; type: functional, Homo sapiens
Summary of the method: as §3

MT4 [16] = experiment: Compound was evaluated for inhibitory effect against MT-4 cells of HIV-2 at a concentration of 100(420) ug/mL (uM).; type: functional, Homo sapiens
Summary of the method: as §3

MT4 [17] = experiment: Cell viability at a concentration of 20(84) ug/mL (uM).; type: functional, Homo sapiens
MT4 [18] = experiment: Compound tested for its inhibition of HIV-1 induced cytopathogenicity in MT-4 cells.; type: functional; conditions: Homo sapiens, read-out: ED50 (the source's name)
Summary of the method: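 MT-4 cells infected with HIV-1 (HTLV-III_B) at MOI 0.02 and incubated 4 days with a range of compound concentrations. Viable cells were counted by MTT. ED50 is the 50% antiviral dose from inhibition of virus-induced cytopathogenicity, given as the mean of two separate experiments.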

MT4 [19] = experiment: Compound was evaluated for inhibitory effect against MT-4 cells of HIV-2 at a concentration of 0.8(3.4) ug/mL (uM).; type: functional, Homo sapiens
Summary of the method: as §3

MT4 [20] = experiment: Cell viability at a concentration of 4(16.8) ug/mL (uM).; type: functional, Homo sapiens
MT4 [21] = experiment: Compound tested for its ability to reduce viability of mock-infected MT-4 cells.; type: functional; conditions: Homo sapiens, read-out: CD50 (the source's name)
Summary of the method: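 Mock-infected MT-4 cells were incubated 4 days with a range of compound concentrations, and viability was read by MTT. CD50 is the 50% cytotoxic dose from reduced viability, given as the mean of two separate experiments.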

MT4 [22] = experiment: Cell viability at a concentration of 0.8(3.4) ug/mL (uM).; type: functional, Homo sapiens

Cc1ccc(C(=O)Nc2ccc(S(=O)(=O)O)c3cc(S(=O)(=O)O)cc(S(=O)(=O)O)c23)cc1NC(=O)c1cccc(NC(=O)Nc2cccc(C(=O)Nc3cc(C(=O)Nc4ccc(S(=O)(=O)O)c5cc(S(=O)(=O)O)cc(S(=O)(=O)O)c45)ccc3C)c2)c1 showed an inhibition [1] of 18%, an inhibition [2] of 92% and an inhibition [3] of 22%. It also gave an ID50 [4] of 42 µg/mL (≈ 32.4 µM).
Work on Nc1cc(S(=O)(=O)O)c2ccccc2c1N yielded an Inhibition (MT4 [5]) of 0%, an inhibition [6] of 0% and an Inhibition (MT4 [7]) of 0%. The EC50 (MT4 [8]) was over 45 µg/mL, the Inhibition (MT4 [9]) was 0% and the inhibition [10] was 2%. For the same compound, the inhibition [11] was 1%, the Cell viability (MT4 [12]) was 97 and the Inhibition (MT4 [13]) was 0%. For the same compound, the ID50 [14] was over 500 µg/mL, the Inhibition (MT4 [15]) was 3% and the Inhibition (MT4 [16]) was 0%. It also gave a Cell viability (MT4 [17]) of 1, an EC50 (MT4 [18]) of over 45 µg/mL and an Inhibition (MT4 [19]) of 1%. It also gave a Cell viability (MT4 [20]) of 0, a CC50 (MT4 [21]) of 45 µg/mL (≈ 189 µM) and a Cell viability (MT4 [22]) of 13.
